Values after ≈ are worked out from the molar mass of the structure shown.
Tests used:
Assay type in all cases: functional, Salmonella enterica subsp. enterica serovar Typhimurium
[1] = tested on: Salmonella typhimurium; assay: Antimicrobial activity against Salmonella enterica serovar Typhimurium S21-1 tolC::Kan with GyrA S83F mutation
How it was run: (§1)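 MICs measured by broth microdilution on the Sensititre automated system and interpreted by CLSI broth microdilution standards. Ciprofloxacin was also tested by agar dilution, widening the range to 0.0075–128 μg/ml. Quality control strains were E. coli ATCC 25922 and 35218, E. faecalis ATCC 29212, S. aureus ATCC 29213 and P. aeruginosa ATCC 27853.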

[2] = tested on: Salmonella typhimurium; assay: Antimicrobial activity against Salmonella enterica serovar Typhimurium GyrA S21-1 acrAB::Kan with GyrA S83F mutation; how it was run: as §1
[3] = tested on: Salmonella typhimurium; assay: Antimicrobial activity against Salmonella enterica serovar Typhimurium CS3 gyrA+ with GyrA S83F, D87N, ParC S80I mutation; how it was run: as §1
[4] = tested on: Salmonella typhimurium; assay: Antimicrobial activity against Salmonella enterica serovar Typhimurium S21-4 with GyrA S83F, ParC S80I mutation; how it was run: as §1
[5] = tested on: Salmonella typhimurium; assay: Antimicrobial activity against Salmonella enterica serovar Typhimurium S21 tolC::Kan
How it was run: (§2)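 MICs by automated broth microdilution panels, interpreted to CLSI broth microdilution standards. Ciprofloxacin additionally tested by agar dilution across 0.0075 to 128 μg/ml. Quality control strains: E. coli ATCC 25922 and 35218, Enterococcus faecalis ATCC 29212, S. aureus ATCC 29213, P. aeruginosa ATCC 27853. Test strains are kanamycin-marked deletion mutants of ground-beef isolate S21.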

[6] = tested on: Salmonella typhimurium; assay: Antimicrobial activity against Salmonella enterica serovar Typhimurium CHS38 with GyrA D87G mutation; how it was run: as §1
[7] = tested on: Salmonella typhimurium; assay: Antimicrobial activity against Salmonella enterica serovar Typhimurium CHS38 tolC::Kan with GyrA D87G mutation; how it was run: as §1
[8] = tested on: Salmonella typhimurium; assay: Antimicrobial activity against Salmonella enterica serovar Typhimurium S21-4 gyrA+ with ParC S80I mutation; how it was run: as §1
[9] = tested on: Salmonella typhimurium; assay: Antimicrobial activity against Salmonella enterica serovar Typhimurium S21-2 tolC::Kan with GyrA S83F, ParC S80I mutation; how it was run: as §1
[10] = tested on: Salmonella typhimurium; assay: Antimicrobial activity against Salmonella enterica serovar Typhimurium CHS18 with GyrA S38F mutation; how it was run: as §1
[11] = tested on: Salmonella typhimurium; assay: Antimicrobial activity against Salmonella enterica serovar Typhimurium S21-4 acrAB::Kan with GyrA S83F, ParC S80I mutation; how it was run: as §1
[12] = tested on: Salmonella typhimurium; assay: Antimicrobial activity against Salmonella enterica serovar Typhimurium S21-1 GyrA S83F mutant; how it was run: as §1
[13] = tested on: Salmonella typhimurium; assay: Antimicrobial activity against Salmonella enterica serovar Typhimurium CS3 acrAB::Kan with GyrA S83F, D87N, ParC S80I mutation; how it was run: as §1
[14] = tested on: Salmonella typhimurium; assay: Antimicrobial activity against Salmonella enterica serovar Typhimurium S21-1 gyrA+; how it was run: as §1
[15] = tested on: Salmonella typhimurium; assay: Antimicrobial activity against Salmonella enterica serovar Typhimurium S21-3 gyrA+ with ParC S80I mutation; how it was run: as §1
[16] = tested on: Salmonella typhimurium; assay: Antimicrobial activity against Salmonella enterica serovar Typhimurium CS9 gyrA+ with GyrA S83F, D87N, ParC S80I mutation; how it was run: as §1
[17] = tested on: Salmonella typhimurium; assay: Antimicrobial activity against Salmonella enterica serovar Typhimurium CS3 tolC::Kan with GyrA S83F, D87N, parC S80I mutation; how it was run: as §1
[18] = tested on: Salmonella typhimurium; assay: Antimicrobial activity against Salmonella enterica serovar Typhimurium S21-4 tolC::Kan with GyrA S83F, ParC S80I mutation; how it was run: as §1
[19] = tested on: Salmonella typhimurium; assay: Antimicrobial activity against Salmonella enterica serovar Typhimurium CHS38 acrAB::Kan with GyrA D87G mutation; how it was run: as §1
[20] = tested on: Salmonella typhimurium; assay: Antimicrobial activity against Salmonella enterica serovar Typhimurium CHS18 acrAB::Kan with GyrA S38F mutation; how it was run: as §1
[21] = tested on: Salmonella typhimurium; assay: Antimicrobial activity against Salmonella enterica serovar Typhimurium CHS18 gyrA+ with GyrA S38F mutation; how it was run: as §1
[22] = tested on: Salmonella typhimurium; assay: Antimicrobial activity against Salmonella enterica serovar Typhimurium CHS18 tolC::Kan with GyrA S38F mutation; how it was run: as §1
[23] = tested on: Salmonella typhimurium; assay: Antimicrobial activity against Salmonella enterica serovar Typhimurium CS9 acrAB::Kan with GyrA S83F, D87N, ParC S80I mutation; how it was run: as §1
[24] = tested on: Salmonella typhimurium; assay: Antimicrobial activity against Salmonella enterica serovar Typhimurium CS9 with GyrA S83F, D87N, ParC S80I mutation; how it was run: as §1
[25] = tested on: Salmonella typhimurium; assay: Antimicrobial activity against Salmonella enterica serovar Typhimurium S21 gyrA+; how it was run: as §1
[26] = tested on: Salmonella typhimurium; assay: Antimicrobial activity against Salmonella enterica serovar Typhimurium CS1 tolC::Kan with GyrA S83F, D87N, ParC S80I mutation; how it was run: as §1
[27] = tested on: Salmonella typhimurium; assay: Antimicrobial activity against Salmonella enterica serovar Typhimurium CHS14 with GyrA D87G mutation; how it was run: as §1
[28] = tested on: Salmonella typhimurium; assay: Antimicrobial activity against Salmonella enterica serovar Typhimurium CS1 acrAB::Kan with GyrA S83F, D87N, ParC S80I mutation; how it was run: as §1
[29] = tested on: Salmonella typhimurium; assay: Antimicrobial activity against Salmonella enterica serovar Typhimurium S21-3 acrAB::Kan with GyrA S83F, ParC S80I mutation; how it was run: as §1
[30] = tested on: Salmonella typhimurium; assay: Antimicrobial activity against Salmonella enterica serovar Typhimurium CHS14 tolC::Kan with GyrA D87G mutant; how it was run: as §1
[31] = tested on: Salmonella typhimurium; assay: Antimicrobial activity against Salmonella enterica serovar Typhimurium S21-3 with GyrA S83F, ParC S80I mutation; how it was run: as §1
[32] = tested on: Salmonella typhimurium; assay: Antimicrobial activity against Salmonella enterica serovar Typhimurium CS1 gyrA+ with GyrA S83F, D87N, ParC S80I mutation; how it was run: as §1
[33] = tested on: Salmonella typhimurium; assay: Antimicrobial activity against Salmonella enterica serovar Typhimurium S21-2 acrAB::Kan with GyrA S83F, ParC S80I mutation; how it was run: as §1
[34] = tested on: Salmonella typhimurium; assay: Antimicrobial activity against Salmonella enterica serovar Typhimurium S21-3 tolC::Kan with GyrA S83F, ParC S80I mutation; how it was run: as §1
[35] = tested on: Salmonella typhimurium; assay: Antimicrobial activity against Salmonella enterica serovar Typhimurium S21-2 with GyrA S83F, ParC S80I mutation; how it was run: as §1
[36] = tested on: Salmonella typhimurium; assay: Antimicrobial activity against Salmonella enterica serovar Typhimurium S21-2 gyrA+ with ParC S80I mutation; how it was run: as §1
[37] = tested on: Salmonella typhimurium; assay: Antimicrobial activity against Salmonella enterica serovar Typhimurium CS1 with GyrA S83F, D87N, ParC S80I mutation; how it was run: as §1
[38] = tested on: Salmonella typhimurium; assay: Antimicrobial activity against Salmonella enterica serovar Typhimurium CHS38 gyrA+ with GyrA D87G mutation; how it was run: as §1
[39] = tested on: Salmonella typhimurium; assay: Antimicrobial activity against Salmonella enterica serovar Typhimurium S21; how it was run: as §1
[40] = tested on: Salmonella typhimurium; assay: Antimicrobial activity against Salmonella enterica serovar Typhimurium CHS14 gyrA+ with GyrA D87G mutation; how it was run: as §1
[41] = tested on: Salmonella typhimurium; assay: Antimicrobial activity against Salmonella enterica serovar Typhimurium CHS14 acrAB::Kan with GyrA D87G mutation; how it was run: as §1
[42] = tested on: Salmonella typhimurium; assay: Antimicrobial activity against Salmonella enterica serovar Typhimurium CS9 tolC::Kan with GyrA S83F, D87N, ParC S80I mutation; how it was run: as §1
[43] = tested on: Salmonella typhimurium; assay: Antimicrobial activity against Salmonella enterica serovar Typhimurium S21 acrAB::Kan; how it was run: as §2
[44] = tested on: Salmonella typhimurium; assay: Antimicrobial activity against Salmonella enterica serovar Typhimurium CS3 with GyrA S83F, D87N, ParC S80I mutation; how it was run: as §1

SMILES: CN1CCN(c2cc3c(cc2F)c(=O)c(C(=O)O)cn3-c2ccc(F)cc2)CC1 [DIFLOXACIN]
- MIC [1]: 0.25 µg/mL (≈ 0.626 µM)
- MIC [2]: 0.25 µg/mL (≈ 0.626 µM)
- MIC [3]: 0.5 µg/mL (≈ 1.25 µM)
- MIC [4]: > 16 µg/mL
- MIC [5]: < 0.015 µg/mL
- MIC [6]: 1 µg/mL (≈ 2.5 µM)
- MIC [7]: < 0.015 µg/mL
- MIC [8]: 4 µg/mL (≈ 10 µM)
- MIC [9]: 0.25 µg/mL (≈ 0.626 µM)
- MIC [10]: 2 µg/mL (≈ 5.01 µM)
- MIC [11]: 1 µg/mL (≈ 2.5 µM)
- MIC [12]: 4 µg/mL (≈ 10 µM)
- MIC [13]: 16 µg/mL (≈ 40.1 µM)
- MIC [14]: 0.25 µg/mL (≈ 0.626 µM)
- MIC [15]: 4 µg/mL (≈ 10 µM)
- MIC [16]: 0.5 µg/mL (≈ 1.25 µM)
- MIC [17]: 4 µg/mL (≈ 10 µM)
- MIC [18]: 1 µg/mL (≈ 2.5 µM)
- MIC [19]: 0.06 µg/mL (≈ 0.15 µM)
- MIC [20]: 1 µg/mL (≈ 2.5 µM)
- MIC [21]: 0.25 µg/mL (≈ 0.626 µM)
- MIC [22]: 0.06 µg/mL (≈ 0.15 µM)
- MIC [23]: 16 µg/mL (≈ 40.1 µM)
- MIC [24]: > 16 µg/mL
- MIC [25]: 0.25 µg/mL (≈ 0.626 µM)
- MIC [26]: 4 µg/mL (≈ 10 µM)
- MIC [27]: 1 µg/mL (≈ 2.5 µM)
- MIC [28]: 16 µg/mL (≈ 40.1 µM)
- MIC [29]: 0.5 µg/mL (≈ 1.25 µM)
- MIC [30]: 0.03 µg/mL (≈ 0.0751 µM)
- MIC [31]: > 16 µg/mL
- MIC [32]: 0.5 µg/mL (≈ 1.25 µM)
- MIC [33]: 0.25 µg/mL (≈ 0.626 µM)
- MIC [34]: 0.5 µg/mL (≈ 1.25 µM)
- MIC [35]: > 16 µg/mL
- MIC [36]: 2 µg/mL (≈ 5.01 µM)
- MIC [37]: > 16 µg/mL
- MIC [38]: < 0.015 µg/mL
- MIC [39]: 0.25 µg/mL (≈ 0.626 µM)
- MIC [40]: 0.5 µg/mL (≈ 1.25 µM)
- MIC [41]: 0.03 µg/mL (≈ 0.0751 µM)
- MIC [42]: 4 µg/mL (≈ 10 µM)
- MIC [43]: < 0.015 µg/mL
- MIC [44]: > 16 µg/mL
